Residues, ends and D or L forms follow the SMILES beside them.
Assays:
[1] = target: Opioid receptors; mu & delta (Rattus norvegicus) (UniProt P33533+P33535); test: Selectivity for rat mu opioid receptor over rat delta opioid; format: protein assay
Method in brief: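 Ratio of IC50 values from [3H]deltorphin II (delta) and [3H]DAGO (mu) displacement on rat brain membranes. Each used 0.25 nM tracer, 60 min incubation at room temperature in Tris-HCl pH 7.55 with 0.1% BSA and bacitracin, and filtration with scintillation counting.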

[2] = target: Delta-type opioid receptor (Rattus norvegicus, UniProt P33533); test: Displacement of [3H]deltorphin2 from delta opioid receptor in rat brain membrane; format: cell membranes
[3] = target: Mu-type opioid receptor (Rattus norvegicus, UniProt P33535); test: Displacement of [3H]DAGO from mu opioid receptor in rat brain membrane; format: cell membranes
Chain of Mu-type opioid receptor (P33535 whole entry): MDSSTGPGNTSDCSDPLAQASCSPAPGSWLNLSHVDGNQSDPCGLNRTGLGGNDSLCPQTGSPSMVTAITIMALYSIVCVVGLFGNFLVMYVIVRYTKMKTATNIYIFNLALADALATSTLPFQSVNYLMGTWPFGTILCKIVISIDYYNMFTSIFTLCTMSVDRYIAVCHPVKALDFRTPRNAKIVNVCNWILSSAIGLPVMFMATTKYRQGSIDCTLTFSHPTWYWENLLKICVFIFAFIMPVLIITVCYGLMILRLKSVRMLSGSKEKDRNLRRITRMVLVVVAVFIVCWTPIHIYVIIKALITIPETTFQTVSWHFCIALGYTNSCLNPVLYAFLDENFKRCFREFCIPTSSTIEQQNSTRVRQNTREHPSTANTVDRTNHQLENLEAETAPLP

Chain of Opioid receptors; mu & delta (Rattus norvegicus) (P33533 whole entry, looked up): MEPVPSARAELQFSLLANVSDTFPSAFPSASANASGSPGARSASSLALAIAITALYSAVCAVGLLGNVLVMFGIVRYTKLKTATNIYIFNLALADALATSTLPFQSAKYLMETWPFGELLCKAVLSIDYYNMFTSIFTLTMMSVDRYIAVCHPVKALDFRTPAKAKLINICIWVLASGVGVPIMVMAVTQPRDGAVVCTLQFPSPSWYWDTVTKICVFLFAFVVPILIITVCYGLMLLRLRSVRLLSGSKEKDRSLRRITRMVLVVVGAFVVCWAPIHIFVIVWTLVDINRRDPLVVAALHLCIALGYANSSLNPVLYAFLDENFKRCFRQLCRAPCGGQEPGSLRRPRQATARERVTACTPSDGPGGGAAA
Chain of Opioid receptors; mu & delta (Rattus norvegicus) (P33535 whole entry, looked up): as the sequence (P33535 whole entry) above
Chain of Delta-type opioid receptor (P33533 whole entry): as the sequence (P33533 whole entry, looked up) above

`NC(=O)[C@H](Cc1c(F)c(F)c(F)c(F)c1F)NC(=O)[C@H](Cc1ccccc1)NC(=O)[C@@H]1CCCN1C(=O)[C@@H](N)Cc1ccc(O)cc1` was tested. Which Ratio IC50 [1] did it give?
The Ratio IC50 was 1000.

What about the IC50 [2] of the same compound?
The IC50 was 8.04 µM.

And the IC50 [3]?
The IC50 was 0.00274 µM.

For `NC(=O)[C@H](Cc1ccccc1)NC(=O)[C@H](Cc1c(F)c(F)c(F)c(F)c1F)NC(=O)[C@@H]1CCCN1C(=O)[C@@H](N)Cc1ccc(O)cc1`, which Ratio IC50 [1] is on record?
The Ratio IC50 was 1000.

What about the IC50 [2] of the same compound?
Its IC50 is 11.7 µM.

What about the IC50 [3] of the same compound?
Its IC50 is 0.0117 µM.

`C[C@H](NC(=O)[C@@H]1CCCN1C(=O)[C@@H](N)Cc1ccc(O)cc1)C(=O)N[C@@H](Cc1ccccc1)C(N)=O` (H-YPAF-NH2) was tested. Which IC50 [3] did it give?
The IC50 was 3.81 µM.

For `C[C@H](NC(=O)[C@H](Cc1ccccc1)NC(=O)[C@@H]1CCCN1C(=O)[C@@H](N)Cc1ccc(O)cc1)C(N)=O` (H-YPFA-NH2), which IC50 [3] is on record?
The IC50 was 0.0854 µM.

Which IC50 [2] does the source give for `NC(=O)[C@H](Cc1c[nH]cn1)NC(=O)[C@H](Cc1ccccc1)NC(=O)[C@@H]1CCCN1C(=O)[C@@H](N)Cc1ccc(O)cc1` (H-YPFH-NH2) here?
The IC50 was > 1000 µM.

And the IC50 [3]?
The IC50 was 0.138 µM.

Which IC50 [3] does the source give for `NCCCC[C@H](NC(=O)[C@H](Cc1ccccc1)NC(=O)[C@@H]1CCCN1C(=O)[C@@H](N)Cc1ccc(O)cc1)C(N)=O` (H-YPFK-NH2) here?
The IC50 was 0.408 µM.

`CC(C)C[C@H](NC(=O)[C@H](Cc1ccccc1)NC(=O)[C@@H]1CCCN1C(=O)[C@@H](N)Cc1ccc(O)cc1)C(N)=O` (H-YPFL-NH2) was tested. Which IC50 [2] did it give?
Its IC50 is > 1000 µM.

What about the IC50 [3] of the same compound?
The IC50 was 0.062 µM.

For `CC(C)[C@H](NC(=O)[C@H](Cc1ccccc1)NC(=O)[C@@H]1CCCN1C(=O)[C@@H](N)Cc1ccc(O)cc1)C(N)=O` (H-YPFV-NH2), which IC50 [2] is on record?
The IC50 was > 1000 µM.

What about the IC50 [3] of the same compound?
Its IC50 is 0.0765 µM.

Which results are given for `NC(=O)[C@H](Cc1c[nH]c2ccccc12)NC(=O)[C@H](Cc1ccccc1)NC(=O)[C@@H]1CCCN1C(=O)[C@@H](N)Cc1ccc(O)cc1` (H-YPFW-NH2)?
IC50 [2]: > 1000 µM; IC50 [3]: 0.0871 µM

Which Ratio IC50 [1] does the source give for `NC(=O)[C@H](Cc1ccc(O)cc1)NC(=O)[C@H](Cc1ccccc1)NC(=O)[C@@H]1CCCN1C(=O)[C@@H](N)Cc1ccc(O)cc1` (H-YPFY-NH2) here?
The Ratio IC50 was 5.2.

What about the IC50 [2] of the same compound?
The IC50 was 54.5 µM.

What about the IC50 [3] of the same compound?
Its IC50 is 0.0622 µM.

How did the IC50 [2] turn out when `NC(=O)[C@H](Cc1ccccc1)NC(=O)[C@H](Cc1c[nH]cn1)NC(=O)[C@@H]1CCCN1C(=O)[C@@H](N)Cc1ccc(O)cc1` (H-YPHF-NH2) was run?
The IC50 was > 1000 µM.

What about the IC50 [3] of the same compound?
The IC50 was 4.49 µM.

For `NCCCC[C@H](NC(=O)[C@@H]1CCCN1C(=O)[C@@H](N)Cc1ccc(O)cc1)C(=O)N[C@@H](Cc1ccccc1)C(N)=O` (H-YPKF-NH2), which IC50 [3] is on record?
The IC50 was > 1000 µM.

What does the source list for `CC(C)C[C@H](NC(=O)[C@@H]1CCCN1C(=O)[C@@H](N)Cc1ccc(O)cc1)C(=O)N[C@@H](Cc1ccccc1)C(N)=O` (H-YPLF-NH2)?
IC50 [2]: > 1000 µM; IC50 [3]: 0.926 µM

`CC(C)[C@H](NC(=O)[C@@H]1CCCN1C(=O)[C@@H](N)Cc1ccc(O)cc1)C(=O)N[C@@H](Cc1ccccc1)C(N)=O` (H-YPVF-NH2) was tested. Which IC50 [2] did it give?
The IC50 was > 1000 µM.

And the IC50 [3]?
The IC50 was 2.65 µM.

Which results are given for `NC(=O)[C@H](Cc1ccccc1)NC(=O)[C@H](Cc1ccc(O)cc1)NC(=O)[C@@H]1CCCN1C(=O)[C@@H](N)Cc1ccc(O)cc1` (H-YPYF-NH2)?
Ratio IC50 [1]: 5.2; IC50 [2]: 5.72 µM; IC50 [3]: 1.1 µM

Which Ratio IC50 [1] does the source give for `NC(=O)[C@H](CC1CCCCC1)NC(=O)[C@H](Cc1ccccc1)NC(=O)[C@@H]1CCCN1C(=O)[C@@H](N)Cc1ccc(O)cc1` (HELM PEPTIDE1{Y.P.F.[Cha].[am]}$$$$V2.0) here?
The Ratio IC50 was 21.3.

What about the IC50 [2] of the same compound?
Its IC50 is 11.4 µM.

What about the IC50 [3] of the same compound?
The IC50 was 0.917 µM.

Which results are given for `CCCC[C@H](NC(=O)[C@H](Cc1ccccc1)NC(=O)[C@@H]1CCCN1C(=O)[C@@H](N)Cc1ccc(O)cc1)C(N)=O` (HELM PEPTIDE1{Y.P.F.[Nle].[am]}$$$$V2.0)?
IC50 [2]: > 1000 µM; IC50 [3]: 0.0339 µM

With `NC(=O)[C@H](Cc1ccccc1)NC(=O)[C@H](CC1CCCCC1)NC(=O)[C@@H]1CCCN1C(=O)[C@@H](N)Cc1ccc(O)cc1` (HELM PEPTIDE1{Y.P.[Cha].F.[am]}$$$$V2.0) as the compound, how does the Ratio IC50 [1] read?
Its Ratio IC50 is 21.3.

What about the IC50 [2] of the same compound?
Its IC50 is 3.15 µM.

What about the IC50 [3] of the same compound?
The IC50 was 0.148 µM.

What does the source list for `CCCC[C@H](NC(=O)[C@@H]1CCCN1C(=O)[C@@H](N)Cc1ccc(O)cc1)C(=O)N[C@@H](Cc1ccccc1)C(N)=O` (HELM PEPTIDE1{Y.P.[Nle].F.[am]}$$$$V2.0)?
Ratio IC50 [1]: 66.1; IC50 [2]: 15.2 µM; IC50 [3]: 0.23 µM

`C[C@@H](NC(=O)[C@@H](N)Cc1ccc(O)cc1)C(=O)NCC(=O)N(C)[C@@H](Cc1ccccc1)C(=O)NCCO` [DAMGO] was tested. Which IC50 [2] did it give?
The IC50 was 0.727 µM.
